According to ChEMBL document CHEMBL1649231, “In vitro activities of panduratin A against clinical Staphylococcus strains” (2009):
≈ marks a conversion by molar mass, not a printed value.

Experiments:
Assay type in all cases: functional
[1] = system: Staphylococcus simulans; assay: Antimicrobial activity against methicillin-susceptible coagulase-negative Staphylococcus simulans after 24 hrs by broth microdilution method
In short: (§1)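 Clinical isolates came from blood, body fluids, genital secretions, pus or sputum, identified conventionally or by Vitek. MICs were run by CLSI M7-A6 broth microdilution in Mueller-Hinton broth with 5 × 10^5 CFU/ml inoculum. Agents were twofold serially diluted, starting from 10% DMSO. Drug-free and uninoculated controls were included. Plates were incubated aerobically at 37°C for 24 h; MIC is the lowest concentration giving no visible growth.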

[2] = system: Staphylococcus aureus; assay: Antimicrobial activity against methicillin-susceptible Staphylococcus aureus assessed as resistant isolates after 24 hrs by broth microdilution method
[3] = system: Staphylococcus hominis; assay: Antimicrobial activity against methicillin-susceptible coagulase-negative Staphylococcus hominis assessed as resistant isolates after 24 hrs by broth microdilution method
[4] = system: Mammaliicoccus sciuri; assay: Antimicrobial activity against methicillin-resistant coagulase-negative Staphylococcus sciuri assessed as intermediate resistant isolates after 24 hrs by broth microdilution method
[5] = system: Staphylococcus epidermidis; assay: Bactericidal activity against methicillin-susceptible coagulase-negative Staphylococcus epidermidis after 24 hrs by plate counting method
In short: (§2)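 Clinical staphylococcal isolates from patient body fluids, blood, genital secretions, pus or sputum; species by conventional methods or Vitek. Twofold dilutions in Mueller-Hinton broth, inoculum 5 × 10^5 CFU/ml, 37°C aerobic 24 h (CLSI M7-A6 microdilution). About 100 μl from each well without visible growth spread on MHA; 37°C 24 h. MBC = lowest concentration giving no growth on agar.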

[6] = system: Staphylococcus hominis; assay: Antimicrobial activity against methicillin-resistant coagulase-negative Staphylococcus hominis assessed as intermediate resistant isolates after 24 hrs by broth microdilution method
[7] = system: Staphylococcus hominis; assay: Antimicrobial activity against methicillin-resistant coagulase-negative Staphylococcus hominis assessed as resistant isolates after 24 hrs by broth microdilution method
[8] = system: Staphylococcus simulans; assay: Antimicrobial activity against methicillin-resistant coagulase-negative Staphylococcus simulans assessed as resistant isolates after 24 hrs by broth microdilution method
[9] = system: Mammaliicoccus sciuri; assay: Antimicrobial activity against methicillin-susceptible coagulase-negative Staphylococcus sciuri after 24 hrs by broth microdilution method; in short: as §1
[10] = system: Staphylococcus aureus; assay: Antimicrobial activity against methicillin-resistant Staphylococcus aureus assessed as intermediate resistant isolates after 24 hrs by broth microdilution method
[11] = system: Staphylococcus aureus; assay: Bactericidal activity against methicillin-resistant Staphylococcus aureus after 24 hrs by plate counting method
[12] = system: Staphylococcus epidermidis; assay: Antimicrobial activity against methicillin-resistant coagulase-negative Staphylococcus epidermidis assessed as susceptible isolates after 24 hrs by broth microdilution method
[13] = system: Mammaliicoccus sciuri; assay: Antimicrobial activity against methicillin-resistant coagulase-negative Staphylococcus sciuri after 24 hrs by broth microdilution method; in short: as §1
[14] = system: Staphylococcus simulans; assay: Antimicrobial activity against methicillin-resistant coagulase-negative Staphylococcus simulans assessed as intermediate resistant isolates after 24 hrs by broth microdilution method
[15] = system: Staphylococcus aureus; assay: Bactericidal activity against methicillin-susceptible Staphylococcus aureus after 24 hrs by plate counting method; in short: as §2
[16] = system: Mammaliicoccus sciuri; assay: Antimicrobial activity against methicillin-susceptible coagulase-negative Staphylococcus sciuri assessed as resistant isolates after 24 hrs by broth microdilution method
[17] = system: Staphylococcus haemolyticus; assay: Antimicrobial activity against methicillin-susceptible coagulase-negative Staphylococcus haemolyticus assessed as resistant isolates after 24 hrs by broth microdilution method
[18] = system: Staphylococcus haemolyticus; assay: Antimicrobial activity against methicillin-resistant coagulase-negative Staphylococcus haemolyticus after 24 hrs by broth microdilution method; in short: as §1
[19] = system: Mammaliicoccus sciuri; assay: Bactericidal activity against methicillin-susceptible coagulase-negative Staphylococcus sciuri after 24 hrs by plate counting method; in short: as §2
[20] = system: Staphylococcus hominis; assay: Antimicrobial activity against methicillin-resistant coagulase-negative Staphylococcus hominis assessed as susceptible isolates after 24 hrs by broth microdilution method
[21] = Staphylococcus epidermidis, 24 h

GENTAMICIN was tested, and the MIC50 [1] was 0.125 mg/L, the MIC90 [1] was 32 mg/L and the Activity [2] was 48%. The Activity [3] was 27%, the Activity [4] was 7% and the MBC [5] was 0.25 mg/L. It also gave an MBC50 [5] of 1 mg/L, an MBC90 [5] of 64 mg/L and an Activity [6] of 7%. The Activity [7] was 48%, the Activity [8] was 48% and the MIC50 [9] was 0.125 mg/L. The MIC90 [9] was 32 mg/L, the Activity [10] was 22% and the MBC [11] was 2 mg/L. It also gave an MBC50 [11] of 64 mg/L, an MBC90 [11] of 128 mg/L and an Activity [12] of 45%. It also gave an MIC50 [13] of 8 mg/L, an MIC90 [13] of 64 mg/L and an Activity [14] of 7%. The MBC [15] was 0.5 mg/L, the MBC50 [15] was 8 mg/L and the MBC90 [15] was 128 mg/L. For the same compound, the Activity [16] was 27%, the Activity [17] was 27% and the MIC50 [18] was 8 mg/L. The MIC90 [18] was 64 mg/L, the MBC [19] was 0.25 mg/L and the MBC50 [19] was 1 mg/L. It also gave an MBC90 [19] of 64 mg/L and an Activity [20] of 45%.

`CC[C@H]1OC(=O)[C@H](C)[C@@H](O[C@H]2C[C@@](C)(OC)[C@@H](O)[C@H](C)O2)[C@H](C)[C@@H](O[C@@H]2O[C@H](C)C[C@H](N(C)C)[C@H]2O)[C@](C)(O)C[C@@H](C)C(=O)[C@H](C)[C@@H](O)[C@]1(C)O` [ERYTHROMYCIN] gave an MIC [1] of 0.5 mg/L (≈ 0.681 µM), an MIC50 [1] of 0.5 mg/L (≈ 0.681 µM) and an MIC90 [1] of 16 mg/L (≈ 21.8 µM). For the same compound, the Activity [2] was 40%, the Activity [3] was 27% and the Activity [4] was 15%. For the same compound, the MBC50 [5] was 2 mg/L (≈ 2.73 µM), the MBC [5, 21] was 1 mg/L (≈ 1.36 µM) and the Activity [6] was 15%. The Activity [7] was 74%, the Activity [8] was 74% and the MIC [9] was 0.5 mg/L (≈ 0.681 µM). It also gave an MIC50 [9] of 0.5 mg/L (≈ 0.681 µM), an MIC90 [9] of 16 mg/L (≈ 21.8 µM) and an Activity [10] of 0%. For the same compound, the MBC ([11]; Staphylococcus aureus, 24 h) was 32 mg/L (≈ 43.6 µM), the Activity [12] was 11% and the MIC50 [13] was 16 mg/L (≈ 21.8 µM). For the same compound, the MIC90 [13] was 32 mg/L (≈ 43.6 µM), the Activity [14] was 15% and the MBC50 [15] was 4 mg/L (≈ 5.45 µM). For the same compound, the MBC ([15]; Staphylococcus aureus, 24 h) was 1 mg/L (≈ 1.36 µM), the Activity [16] was 27% and the Activity [17] was 27%. For the same compound, the MIC50 [18] was 16 mg/L (≈ 21.8 µM), the MIC90 [18] was 32 mg/L (≈ 43.6 µM) and the MBC50 [19] was 2 mg/L (≈ 2.73 µM). The MBC ([19]; Mammaliicoccus sciuri, 24 h) was 1 mg/L (≈ 1.36 µM) and the Activity [20] was 11%.

`C[C@H]1COc2c(N3CCN(C)CC3)c(F)cc3c(=O)c(C(=O)O)cn1c23.C[C@H]1COc2c(N3CCN(C)CC3)c(F)cc3c(=O)c(C(=O)O)cn1c23.O` [LEVOFLOXACIN] showed an MIC [1] of 0.25 mg/L, an MIC50 [1] of 0.25 mg/L and an MIC90 [1] of 0.5 mg/L. It also gave an Activity [2] of 15%, an Activity [3] of 4% and an Activity [4] of 15%. It also gave an MBC50 [5] of 1 mg/L, an MBC90 [5] of 4 mg/L and an MBC [5, 21] of 0.5 mg/L. The Activity [6] was 15%, the Activity [7] was 59% and the Activity [8] was 59%. For the same compound, the MIC [9] was 0.25 mg/L, the MIC50 [9] was 0.25 mg/L and the MIC90 [9] was 0.5 mg/L. The Activity [10] was 0%, the MBC50 [11] was 16 mg/L and the MBC90 [11] was 512 mg/L. It also gave an MBC ([11]; Staphylococcus aureus, 24 h) of 0.5 mg/L, an Activity [12] of 26% and an MIC [13] of 0.25 mg/L. For the same compound, the MIC50 [13] was 0.25 mg/L, the MIC90 [13] was 4 mg/L and the Activity [14] was 15%. For the same compound, the MBC50 [15] was 1 mg/L, the MBC90 [15] was 8 mg/L and the MBC ([15]; Staphylococcus aureus, 24 h) was 0.125 mg/L. It also gave an Activity [16] of 4%, an Activity [17] of 4% and an MIC [18] of 0.25 mg/L. The MIC50 [18] was 0.25 mg/L, the MIC90 [18] was 4 mg/L and the MBC50 [19] was 1 mg/L. For the same compound, the MBC90 [19] was 4 mg/L, the MBC ([19]; Mammaliicoccus sciuri, 24 h) was 0.5 mg/L and the Activity [20] was 26%.

With `CN(C)[C@@H]1C(O)=C(C(N)=O)C(=O)[C@@]2(O)C(O)=C3C(=O)c4c(O)cccc4[C@@](C)(O)[C@H]3C[C@@H]12` [TETRACYCLINE] the MIC [1] was 0.5 mg/L (≈ 1.13 µM), the MIC50 [1] was 0.5 mg/L (≈ 1.13 µM) and the MIC90 [1] was 32 mg/L (≈ 72 µM). For the same compound, the Activity [2] was 11%, the Activity [3] was 12% and the Activity [4] was 7%. For the same compound, the MBC50 [5] was 8 mg/L (≈ 18 µM), the MBC90 [5] was 128 mg/L (≈ 288 µM) and the MBC [5, 21] was 1 mg/L (≈ 2.25 µM). The Activity [6] was 7%, the Activity [7] was 75% and the Activity [8] was 75%. It also gave an MIC [9] of 0.5 mg/L (≈ 1.13 µM), an MIC50 [9] of 0.5 mg/L (≈ 1.13 µM) and an MIC90 [9] of 32 mg/L (≈ 72 µM). The Activity [10] was 0%, the MBC50 [11] was 64 mg/L (≈ 144 µM) and the MBC90 [11] was 512 mg/L (≈ 1150 µM). The MBC ([11]; Staphylococcus aureus, 24 h) was 2 mg/L (≈ 4.5 µM), the Activity [12] was 18% and the MIC50 [13] was 1 mg/L (≈ 2.25 µM). It also gave an MIC90 [13] of 64 mg/L (≈ 144 µM), an Activity [14] of 7% and an MBC50 [15] of 8 mg/L (≈ 18 µM). For the same compound, the MBC90 [15] was 32 mg/L (≈ 72 µM), the MBC ([15]; Staphylococcus aureus, 24 h) was 1 mg/L (≈ 2.25 µM) and the Activity [16] was 12%. The Activity [17] was 12%, the MIC50 [18] was 1 mg/L (≈ 2.25 µM) and the MIC90 [18] was 64 mg/L (≈ 144 µM). For the same compound, the MBC50 [19] was 8 mg/L (≈ 18 µM), the MBC90 [19] was 128 mg/L (≈ 288 µM) and the MBC ([19]; Mammaliicoccus sciuri, 24 h) was 1 mg/L (≈ 2.25 µM). It also gave an Activity [20] of 18%.

`CN[C@H](CC(C)C)C(=O)N[C@H]1C(=O)N[C@@H](CC(N)=O)C(=O)N[C@H]2C(=O)N[C@H]3C(=O)N[C@H](C(=O)N[C@H](C(=O)O)c4cc(O)cc(O)c4-c4cc3ccc4O)[C@H](O)c3ccc(c(Cl)c3)Oc3cc2cc(c3O[C@@H]2O[C@H](CO)[C@@H](O)[C@H](O)[C@H]2O[C@H]2C[C@](C)(N)[C@H](O)[C@H](C)O2)Oc2ccc(cc2Cl)[C@H]1O` [VANCOMYCIN] showed an MIC50 [1] of 0.25 mg/L (≈ 0.173 µM), an MIC90 [1] of 1 mg/L (≈ 0.69 µM) and an Activity [2] of 0%. The Activity [3] was 0%, the Activity [4] was 0% and the MBC50 [5] was 1 mg/L (≈ 0.69 µM). It also gave an MBC90 [5] of 4 mg/L (≈ 2.76 µM), an MBC [5, 21] of 0.125 mg/L (≈ 0.0863 µM) and an Activity [6] of 0%. It also gave an Activity [7] of 0%, an Activity [8] of 0% and an MIC50 [9] of 0.25 mg/L (≈ 0.173 µM). It also gave an MIC90 [9] of 1 mg/L (≈ 0.69 µM), an Activity [10] of 0% and an MBC50 [11] of 1 mg/L (≈ 0.69 µM). For the same compound, the MBC90 [11] was 2 mg/L (≈ 1.38 µM), the MBC ([11]; Staphylococcus aureus, 24 h) was 0.5 mg/L (≈ 0.345 µM) and the Activity [12] was 100%. For the same compound, the MIC [13] was 0.125 mg/L (≈ 0.0863 µM), the MIC50 [13] was 0.125 mg/L (≈ 0.0863 µM) and the MIC90 [13] was 2 mg/L (≈ 1.38 µM). For the same compound, the Activity [14] was 0%, the MBC50 [15] was 1 mg/L (≈ 0.69 µM) and the MBC90 [15] was 2 mg/L (≈ 1.38 µM). The MBC ([15]; Staphylococcus aureus, 24 h) was 0.25 mg/L (≈ 0.173 µM), the Activity [16] was 0% and the Activity [17] was 0%. It also gave an MIC [18] of 0.125 mg/L (≈ 0.0863 µM), an MIC50 [18] of 0.125 mg/L (≈ 0.0863 µM) and an MIC90 [18] of 2 mg/L (≈ 1.38 µM). The MBC50 [19] was 1 mg/L (≈ 0.69 µM), the MBC90 [19] was 4 mg/L (≈ 2.76 µM) and the MBC ([19]; Mammaliicoccus sciuri, 24 h) was 0.125 mg/L (≈ 0.0863 µM). For the same compound, the Activity [20] was 100%.
